Results reported in ChEMBL document CHEMBL1212777, “Novel VIM metallo-beta-lactamase variant from clinical isolates of Enterobacteriaceae from Algeria” (2010).
≈ marks a conversion by molar mass, not a printed value.

Tests used:
Type in all cases: functional
Providencia stuartii [1] = assay: Antimicrobial activity against Providencia stuartii 6858 strain expressing beta-lactamase VIM-19 by microdilution method
Summary of the method: (§1)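 Clinical isolates from intensive care patients. MICs by dilution on Mueller-Hinton agar, inoculum 10^4 CFU per spot, read after growth and interpreted by CA-SFM guidelines. Where the line names an inhibitor, it was held at a fixed level: clavulanic acid 2 μg/ml, tazobactam 4 μg/ml, or EDTA 0.4 mM.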

Klebsiella pneumoniae [2] = assay: Antimicrobial activity against Klebsiella pneumoniae 6828 strain expressing beta-lactamase VIM-19 by microdilution method; summary of the method: as §1
Escherichia coli [3] = assay: Antimicrobial activity against Escherichia coli 2603 strain expressing beta-lactamase VIM-19 by microdilution method; summary of the method: as §1
Escherichia coli [4] = assay: Antimicrobial activity against Escherichia coli harbouring plasmid BK-CMV expressing beta-lactamase VIM-19 by microdilution method
Summary of the method: (§2)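 MIC by dilution on Mueller-Hinton agar, inoculum 10^4 CFU per spot, interpreted by CA-SFM guidelines. Inhibitor combinations where tested: clavulanic acid 2 μg/ml, tazobactam 4 μg/ml, EDTA 0.4 mM. Transconjugants came from rifampin-resistant E. coli C600 selected on rifampin 300 μg/ml plus cefotaxime 0.5 μg/ml. Transformants came from electroporation into E. coli DH5α selected on cefotaxime 0.5 μg/ml.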

Escherichia coli [5] = assay: Antimicrobial activity against Escherichia coli DH5alpha 2878 transformant expressing beta-lactamase VIM-19 by microdilution method; summary of the method: as §2
Escherichia coli [6] = assay: Antimicrobial activity against Escherichia coli 138 expressing beta-lactamase VIM-19 by microdilution method; summary of the method: as §1
Klebsiella pneumoniae [7] = assay: Antimicrobial activity against Klebsiella pneumoniae 2878 strain expressing beta-lactamase VIM-19 by microdilution method; summary of the method: as §1
Providencia stuartii [8] = assay: Antimicrobial activity against Providencia stuartii 6858 strain expressing beta-lactamase VIM-19 by microdilution method in presence of 0.4 mM EDTA; summary of the method: as §1
Escherichia coli [9] = assay: Antimicrobial activity against Escherichia coli DH5alpha 2878 transformant expressing beta-lactamase VIM-19 by microdilution method in presence of 0.4 mM EDTA; summary of the method: as §2
Escherichia coli [10] = assay: Antimicrobial activity against Escherichia coli DH5alpha harbouring plasmid BK-VIM-19 expressing beta-lactamase VIM-19 by microdilution method; summary of the method: as §2
Escherichia coli [11] = assay: Antimicrobial activity against Escherichia coli C600 2878 transconjugate expressing beta-lactamase VIM-19 by microdilution method; summary of the method: as §2
Klebsiella pneumoniae [12] = assay: Antimicrobial activity against Klebsiella pneumoniae 2878 strain expressing beta-lactamase VIM-19 […] in presence of 0.4 mM EDTA
Escherichia coli [13] = assay: Antimicrobial activity against Escherichia coli harbouring plasmidBK-CMV expressing beta-lactamase VIM-19 […] in presence of 0.4 mM EDTA
Escherichia coli [14] = assay: Antimicrobial activity against Escherichia coli C600 2878 transconjugate expressing beta-lactamase VIM-19 by microdilution method in presence of 0.4 mM EDTA
Summary of the method: (§3)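 Rifampin-resistant E. coli C600 recipient mated with the clinical strain. Transconjugants were selected on agar with rifampin 300 μg/ml plus cefotaxime 0.5 μg/ml. MICs by dilution on Mueller-Hinton agar, inoculum 10^4 CFU per spot, CA-SFM interpretation. Inhibitor at a fixed level: clavulanic acid 2 μg/ml or EDTA 0.4 mM.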

Escherichia coli [15] = assay: Antimicrobial activity against Escherichia coli 138 expressing beta-lactamase VIM-19 by microdilution method in presence of 0.4 mM EDTA; summary of the method: as §2
Escherichia coli [16] = assay: Antimicrobial activity against Escherichia coli DH5alpha harbouring plasmid BK-VIM-19 expressing beta-lactamase VIM-19 by microdilution method in presence of 0.4 mM EDTA; summary of the method: as §2
Klebsiella pneumoniae [17] = assay: Antimicrobial activity against Klebsiella pneumoniae 6828 strain expressing beta-lactamase VIM-19 by microdilution method in presence of 0.4 mM EDTA; summary of the method: as §1
Escherichia coli [18] = assay: Antimicrobial activity against Escherichia coli 2603 strain expressing beta-lactamase VIM-19 by microdilution method in presence of 0.4 mM EDTA; summary of the method: as §1
Providencia stuartii [19] = assay: Antimicrobial activity against Providencia stuartii 6858 strain expressing beta-lactamase VIM-19 by microdilution method in presence of 2 ug/ml clavulanic acid; summary of the method: as §1
Klebsiella pneumoniae [20] = assay: Antimicrobial activity against Klebsiella pneumoniae 6828 strain expressing beta-lactamase VIM-19 by microdilution method in presence of 2 ug/ml clavulanic acid; summary of the method: as §1
Escherichia coli [21] = assay: Antimicrobial activity against Escherichia coli DH5alpha 2878 transformant expressing beta-lactamase VIM-19 by microdilution method in presence of 2 ug/ml clavulanic acid; summary of the method: as §2
Escherichia coli [22] = assay: Antimicrobial activity against Escherichia coli DH5alpha harbouring plasmid BK-VIM-19 expressing beta-lactamase VIM-19 by microdilution method in presence of 2 ug/ml clavulanic acid; summary of the method: as §2
Escherichia coli [23] = assay: Antimicrobial activity against Escherichia coli 2603 strain expressing beta-lactamase VIM-19 by microdilution method in presence of 2 ug/ml clavulanic acid; summary of the method: as §1
Klebsiella pneumoniae [24] = assay: Antimicrobial activity against Klebsiella pneumoniae 2878 strain expressing beta-lactamase VIM-19 by microdilution method in presence of 2 ug/ml clavulanic acid; summary of the method: as §1
Escherichia coli [25] = assay: Antimicrobial activity against Escherichia coli C600 2878 transconjugate expressing beta-lactamase VIM-19 by microdilution method in presence of 2 ug/ml clavulanic acid; summary of the method: as §3
Escherichia coli [26] = assay: Antimicrobial activity against Escherichia coli 138 expressing beta-lactamase VIM-19 by microdilution method in presence of 2 ug/ml clavulanic acid; summary of the method: as §1
Escherichia coli [27] = assay: Antimicrobial activity against Escherichia coli harbouring plasmidBK-CMV expressing beta-lactamase VIM-19 […] in presence of 2 ug/ml clavulanic acid

## CO/N=C(\C(=O)N[C@@H]1C(=O)N2C(C(=O)[O-])=C(C[N+]3(C)CCCC3)CS[C@H]12)c1csc(N)n1
Providencia stuartii [1]
  MIC: 2 µg/mL (≈ 4.16 µM)
Klebsiella pneumoniae [2]
  MIC: 4 µg/mL (≈ 8.32 µM)
Escherichia coli [3]
  MIC: 4 µg/mL (≈ 8.32 µM)
Escherichia coli [4]
  MIC: < 0.12 µg/mL
Escherichia coli [5]
  MIC: 4 µg/mL (≈ 8.32 µM)
Escherichia coli [6]
  MIC: 64 µg/mL (≈ 133 µM)
Klebsiella pneumoniae [7]
  MIC: 64 µg/mL (≈ 133 µM)

## C[C@@H](O)[C@H]1C(=O)N2C(C(=O)O)=C(SCCNC=N)C[C@H]12 [IMIPENEM ANHYDROUS]
Providencia stuartii [1]
  MIC: 16 µg/mL (≈ 53.4 µM)
Klebsiella pneumoniae [2]
  MIC: 4 µg/mL (≈ 13.4 µM)
Providencia stuartii [8]
  MIC: 0.5 µg/mL
Escherichia coli [9]
  MIC: < 0.12 µg/mL
Escherichia coli [10]
  MIC: 16 µg/mL (≈ 53.4 µM)
Escherichia coli [11]
  MIC: 4 µg/mL (≈ 13.4 µM)
Escherichia coli [3]
  MIC: 16 µg/mL (≈ 53.4 µM)
Klebsiella pneumoniae [12]
  MIC: 0.5 µg/mL
Escherichia coli [13]
  MIC: < 0.12 µg/mL
Escherichia coli [5]
  MIC: 8 µg/mL (≈ 26.7 µM)
Escherichia coli [6]
  MIC: 32 µg/mL (≈ 107 µM)
Escherichia coli [14]
  MIC: < 0.12 µg/mL
Escherichia coli [15]
  MIC: 0.5 µg/mL
Escherichia coli [16]
  MIC: < 0.12 µg/mL
Klebsiella pneumoniae [7]
  MIC: 64 µg/mL (≈ 214 µM)
Klebsiella pneumoniae [17]
  MIC: < 0.12 µg/mL
Escherichia coli [18]
  MIC: 0.25 µg/mL

## CC(C)(O/N=C(\C(=O)N[C@@H]1C(=O)N2C(C(=O)[O-])=C(C[n+]3ccccc3)CS[C@H]12)c1csc(N)n1)C(=O)O [CEFTAZIDIME]
Providencia stuartii [1]
  MIC: 64 µg/mL (≈ 117 µM)
Klebsiella pneumoniae [2]
  MIC: 64 µg/mL (≈ 117 µM)
Providencia stuartii [8]
  MIC: 4 µg/mL
Escherichia coli [9]
  MIC: 8 µg/mL
Escherichia coli [10]
  MIC: 32 µg/mL (≈ 58.5 µM)
Escherichia coli [11]
  MIC: 32 µg/mL (≈ 58.5 µM)
Escherichia coli [3]
  MIC: 128 µg/mL (≈ 234 µM)
Klebsiella pneumoniae [12]
  MIC: 8 µg/mL
Escherichia coli [4]
  MIC: 0.12 µg/mL (≈ 0.22 µM)
Escherichia coli [13]
  MIC: 0.12 µg/mL
Escherichia coli [5]
  MIC: 128 µg/mL (≈ 234 µM)
Escherichia coli [6]
  MIC: 512 µg/mL (≈ 937 µM)
Escherichia coli [15]
  MIC: 128 µg/mL
Escherichia coli [16]
  MIC: 0.12 µg/mL
Klebsiella pneumoniae [7]
  MIC: 128 µg/mL (≈ 234 µM)
Klebsiella pneumoniae [17]
  MIC: 8 µg/mL
Escherichia coli [18]
  MIC: 16 µg/mL

## CC1(C)S[C@@H]2[C@H](NC(=O)[C@H](C(=O)O)c3ccsc3)C(=O)N2[C@H]1C(=O)O [TICARCILLIN]
Providencia stuartii [1]
  MIC: > 2050 µg/mL
Klebsiella pneumoniae [2]
  MIC: > 2050 µg/mL
Escherichia coli [10]
  MIC: > 2050 µg/mL
Escherichia coli [11]
  MIC: > 2050 µg/mL
Escherichia coli [3]
  MIC: > 2050 µg/mL
Escherichia coli [4]
  MIC: 2 µg/mL (≈ 5.2 µM)
Escherichia coli [5]
  MIC: > 2050 µg/mL
Escherichia coli [6]
  MIC: > 2050 µg/mL
Klebsiella pneumoniae [7]
  MIC: > 2050 µg/mL

## CC1(C)S[C@@H]2[C@H](NC(=O)[C@H](N)c3ccc(O)cc3)C(=O)N2[C@H]1C(=O)O [AMOXICILLIN]
Providencia stuartii [19]
  MIC: > 2050 µg/mL
Klebsiella pneumoniae [20]
  MIC: > 2050 µg/mL
Providencia stuartii [1]
  MIC: > 2050 µg/mL
Klebsiella pneumoniae [2]
  MIC: > 2050 µg/mL
Escherichia coli [10]
  MIC: > 2050 µg/mL
Escherichia coli [11]
  MIC: > 2050 µg/mL
Escherichia coli [21]
  MIC: > 2050 µg/mL
Escherichia coli [3]
  MIC: > 2050 µg/mL
Escherichia coli [4]
  MIC: 4 µg/mL (≈ 10.9 µM)
Escherichia coli [22]
  MIC: > 2050 µg/mL
Escherichia coli [5]
  MIC: > 2050 µg/mL
Escherichia coli [23]
  MIC: > 2050 µg/mL
Klebsiella pneumoniae [24]
  MIC: > 2050 µg/mL
Escherichia coli [6]
  MIC: > 2050 µg/mL
Klebsiella pneumoniae [7]
  MIC: > 2050 µg/mL
Escherichia coli [25]
  MIC: > 2050 µg/mL
Escherichia coli [26]
  MIC: > 2050 µg/mL
Escherichia coli [27]
  MIC: 4 µg/mL

## CC(=O)OCC1=C(C(=O)O)N2C(=O)[C@@H](NC(=O)Cc3cccs3)[C@H]2SC1 [CEPHALOTHIN]
Providencia stuartii [1]
  MIC: > 2050 µg/mL
Klebsiella pneumoniae [2]
  MIC: 2050 µg/mL (≈ 5170 µM)
Escherichia coli [10]
  MIC: 1020 µg/mL (≈ 2580 µM)
Escherichia coli [11]
  MIC: 1020 µg/mL (≈ 2580 µM)
Escherichia coli [3]
  MIC: 2050 µg/mL (≈ 5170 µM)
Escherichia coli [4]
  MIC: 4 µg/mL (≈ 10.1 µM)
Escherichia coli [5]
  MIC: 2050 µg/mL (≈ 5170 µM)
Escherichia coli [6]
  MIC: > 2050 µg/mL
Klebsiella pneumoniae [7]
  MIC: > 2050 µg/mL
